Data: paper PMC4971285 (International Journal for Parasitology: Drugs and Drug …, 2016)
Read-outs that look alike come from different tables or passages of the source.

Key:
[1] = test system: T. cruzi Y trypomastigotes; experiment: Trypomastigote viability; format: cell-based, Trypanosoma cruzi; conditions: 30 μM compound, 24 h, with vs without 30 μM hemin
Outline: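 Culture-derived Y-strain trypomastigotes were collected from infected Vero supernatants at 4 dpi. Parasites (2 × 10^6/100 μl) incubated 24 h at 37 °C in RPMI 1640 with 30 μM test compound, with or without 30 μM hemin. […] Viability read by resazurin (0.005%) fluorescence at 530/600 nm. Percentage death calculated against the matching untreated or hemin-only control.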

T. cruzi Y amastigotes = experiment: Intracellular amastigotes in infected cardiomyocytes; format: cell-based; conditions: Trypanosoma cruzi, Cardiomyocyte, 72 h, read-out: Percentage of amastigote growth inhibition, 72 h of treatment with 10 μM of compounds
[2] = test system: T. cruzi Y epimastigote forms; experiment: Epimastigote growth inhibition; format: cell-based; conditions: Trypanosoma cruzi, 72 h, read-out: IC50 (Concentration that inhibits the growth of 50% of T. cruzi Y epimastigote forms within 72 h), 72 h, in the presence of 150 μM of heme, Probit
Outline: (§1)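 Log-phase Y-strain epimastigotes (5 × 10^5/mL) treated 72 h at 28 °C in BHI with folic acid, 150 μM hemin and 10% FBS, at 50, 25 and 12.5 μM. Final DMSO ≤1%. Counted in a Neubauer chamber, with motility and morphology as viability criteria. IC50 derived by probit. Selectivity index taken as cardiomyocyte CC50 divided by epimastigote IC50.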

[3] = Epimastigote growth inhibition; format: cell-based; conditions: Trypanosoma cruzi
Outline: as §1

Cardiomyocytes = experiment: Cytotoxicity on primary cardiomyocytes; format: cell-based, mice; conditions: read-out: CC50 Vero/CM, cardiomyocytes, 72 h, resazurin
Outline: (§2)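 Heart muscle cells were enzymatically isolated from mouse embryo myocardia and grown in DMEM with 2.5 mM CaCl2, 2% chick embryo extract, 7% FBS and 1 mM L-glutamine. Seeded 7 × 10^4/well, cultured 24 h, then treated 72 h at 100 to 3.7 μM, with or without 30 μM heme. Resazurin 0.005% for 4 h, fluorescence at 530/600 nm. CC50 fitted against untreated control. Triplicates.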

[4] = Cytotoxicity on primary cardiomyocytes; format: cell-based, mice; conditions: mouse, primary embryonic cardiomyocytes
Outline: as §2

[5] = Cytotoxicity on Vero cells; format: cell-based; conditions: African green monkey
Outline: (§3)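 Vero cells kept in RPMI 1640 with 10% FBS at 37 °C, 5% CO2, seeded 1.5 × 10^4/well and cultured 24 h. Treated 72 h at 100 to 3.7 μM, with or without 30 μM heme in medium. Resazurin (0.005%) added for 4 h at 37 °C, fluorescence read at 530/600 nm. CC50 fitted from dose-response versus untreated control. Triplicates.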

Vero cells = experiment: Cytotoxicity on Vero cells; format: cell-based
Outline: as §3

SMILES | increase in activity (death of trypomastigote forms) by combination with hemin [1] | inhibition of growth at 10 µM (T. cruzi Y amastigotes) [%] | IC50 [2] [µM] | selectivity ratio at 72 h [3] | CC50 (Cardiomyocytes; medium without heme) [µM] | CC50 (Cardiomyocytes; with 30 μM of heme) [µM] | CC50 at 72 h [4] [µM] | CC50 at 72 h [5] [µM] | CC50 (Vero cells; read-out: CC50 Vero/CM, medium without heme, 72 h, resazurin) [µM] | CC50 (Vero cells; read-out: CC50 Vero/CM, with 30 μM of heme, 72 h, resazurin) [µM]
O=C(Cn1ccnc1[N+](=O)[O-])NCc1ccccc1 [Bz, benznidazole, reference compound] | about 1.3 fold | 99.8 ± 0.4 | 5.6 ± 0.05 | > 17.9 | > 100 | > 100 | > 100 | > 100 | > 100 | > 100
N#Cc1cnc2ccc(Cl)cc2c1Nc1ccccc1 [Compound 1a, 6-chloro-4-(phenylamino)quinoline-3-carbonitrile] | ~1.6 fold | 45.5 ± 9 | 17.6 ± 6.1 | > 5.68 |  |  | > 100 | > 100 |  | 
N#Cc1cnc2ccc(Cl)cc2c1Nc1cccc(F)c1 [Compound 1b, 6-chloro-4-(3’-fluorophenylamino)quinoline-3-carbonitrile] |  | 53.2 ± 10 | 16.6 ± 0.2 | 4 |  |  | 67 ± 11.6 | 69 ± 22 |  | 
N#Cc1cnc2ccc(Cl)cc2c1Nc1ccc(F)cc1 [Compound 1c, 6-chloro-4-(4’-fluorophenylamino)quinoline-3-carbonitrile] |  | 52.5 ± 6 | 8.8 ± 1.3 | > 11.4 |  |  | > 100 | > 100 |  | 
N#Cc1cnc2ccc(Cl)cc2c1Nc1ccccc1Cl [Compound 1d, 6-chloro-4-(2’-chlorophenylamino)quinoline-3-carbonitrile] |  | 57.6 ± 8 | 40 ± 13.7 | 1.19 |  |  | 47.7 ± 13 | 64 ± 12.5 |  | 
N#Cc1cnc2ccc(Cl)cc2c1Nc1cccc(Cl)c1 [Compound 1e, 6-chloro-4-(3’-chlorophenylamino)quinoline-3-carbonitrile] |  | 55.4 ± 7 | 15.4 ± 0.7 | 4.2 |  |  | 65.2 ± 18.5 | 89 ± 18 |  | 
N#Cc1cnc2ccc(Cl)cc2c1Nc1cccc(Br)c1 [Compound 1f, 4-(3’-bromophenylamino)-6-chloroquinoline-3-carbonitrile] |  | 60.4 ± 9 | 21.2 ± 14.2 | > 4.7 |  |  | > 100 | 71 ± 26 |  | 
